Source: ChEMBL document CHEMBL3272217, “6,11-Dihydro-11-oxodibenz [b,e] oxepinacetic acids with potent antiinflammatory activity” (J Med Chem, 1976)

Columns and labels:
[1] = test system: Rattus norvegicus; assay: Antiinflammatory activity in po dosed rat assessed as inhibition of carrageenan-induced paw edema; assay type: functional; settings: for ED50: Rattus norvegicus, po, read-out: ID50 (the source's name)
Outline: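 Carrageenan paw edema (Winter method) in male rats, seven animals per dose. Drug given orally as a suspension in 0.5% CMC at three or more dose levels within 0.1–18 mg/kg.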

[2] = Acute toxicity in po dosed rat after 7 days; settings: in vivo
[3] = test system: Rattus norvegicus; assay: Antiinflammatory activity in Wistar albino rat assessed as inhibition of adjuvant-induced arthritis at 0.25 mg/kg, po administered for 14 days prior to adjuvant challenge relative to control; assay type: functional
Outline: (§1)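 Adjuvant arthritis in female rats, ten animals per dose. Oral treatment given either prophylactically or therapeutically at the stated doses. Percent inhibition reported as mean ± SE.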

[4] = test system: Rattus norvegicus; assay: Antiinflammatory activity in Wistar albino rat assessed as inhibition of adjuvant-induced arthritis at 0.25 mg/kg, po administered for 14 days followed by adjuvant challenge relative to control; assay type: functional; settings: 336 h; outline: as §1
[5] = test system: Mus musculus; assay: Analgesic activity in po dosed mouse assessed as inhibition of acetic acid-induced writhing; assay type: functional
Outline: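 Acetic acid writhing test (Koster method) in male mice, ten animals per dose level.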

[6] = test system: Rattus norvegicus; assay: Analgesic activity in carrageenan-treated po dosed rat assessed as concentration required to double pain index of control; assay type: functional
Outline: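 Randall–Selitto paw-pressure test in male rats after carrageenan injection, seven animals per dose level. Pain index = pain threshold after carrageenan / threshold before carrageenan. AID2.0 is the dose doubling the control group's pain index. It and its 95% fiducial limits come from a least-squares regression line, with limits by Fieller's equation.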

[7] = Toxicity in po dosed rat assessed as induction of gastric lesion; assay type: organism-based, Stomach; settings: in vivo, read-out: UD50 (the source's name)
Outline: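 Gastric lesions scored by the Jahn and Adrian method in male rats, ten animals per dose level, after oral dosing. UD50 and 95% fiducial limits by the Litchfield–Wilcoxon method.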

[8] = test system: Rattus norvegicus; assay: Antiinflammatory activity in rat with acute phase of inflammation assessed as inhibition of adjuvant-carrageenan-induced paw edema at 2 mg/kg, po relative to control; assay type: functional
Outline: (§2)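 Adjuvant-carrageenan-induced inflammation in female rats, ten animals per dose. Oral dosing at 1 or 2 mg/kg. Edema inhibition scored separately for the acute and prolonged phases, given as % inhibition (mean ± SE).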

[9] = test system: Rattus norvegicus; assay: Antiinflammatory activity in rat with prolonged phase of inflammation assessed as inhibition of adjuvant-carrageenan-induced paw edema at 2 mg/kg, po relative to control; assay type: functional; outline: as §2
[10] = test system: Rattus norvegicus; assay: Antiinflammatory activity in rat with acute phase of inflammation assessed as inhibition of adjuvant-carrageenan-induced paw edema at 1 mg/kg, po relative to control; assay type: functional; outline: as §2
[11] = test system: Rattus norvegicus; assay: Antiinflammatory activity in rat with prolonged phase of inflammation assessed as inhibition of adjuvant-carrageenan-induced paw edema at 1 mg/kg, po relative to control; assay type: functional; outline: as §2
[12] = test system: Rattus norvegicus; assay: Potency index, ratio of indomethacin ID50 to compound ID50 for antiinflammatory activity in po dosed rat assessed as inhibition of carrageenan-induced paw edema; assay type: functional
Outline: (§3)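 The ratio uses oral carrageenan paw-edema ID50 values from male rats, seven animals per dose, with drugs suspended in 0.5% CMC. Each ID50 comes from a least-squares dose–response regression. The index is reference ID50 divided by test ID50 on a weight basis.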

[13] = test system: Rattus norvegicus; assay: Potency index, ratio of phenylbutazone ID50 to compound ID50 for antiinflammatory activity in po dosed rat assessed as inhibition of carrageenan-induced paw edema; assay type: functional; outline: as §3
[14] = test system: Rattus norvegicus; assay: Potency index, ratio of ketoprofen ID50 to compound ID50 for antiinflammatory activity in po dosed rat assessed as inhibition of carrageenan-induced paw edema; assay type: functional; outline: as §3
[15] = test system: Rattus norvegicus; assay: Antiinflammatory activity in Wistar albino rat assessed as inhibition of adjuvant-induced arthritis at 0.5 mg/kg, po administered for 14 days prior to adjuvant challenge relative to control; assay type: functional; outline: as §1
[16] = test system: Rattus norvegicus; assay: Antiinflammatory activity in Wistar albino rat assessed as inhibition of adjuvant-induced arthritis at 0.5 mg/kg, po administered for 14 days followed by adjuvant challenge relative to control; assay type: functional; settings: 336 h; outline: as §1
[17] = test system: Rattus norvegicus; assay: Antiinflammatory activity in Wistar albino rat assessed as inhibition of adjuvant-induced arthritis at 10 mg/kg, po administered for 14 days prior to adjuvant challenge relative to control; assay type: functional; outline: as §1
[18] = test system: Rattus norvegicus; assay: Antiinflammatory activity in Wistar albino rat assessed as inhibition of adjuvant-induced arthritis at 10 mg/kg, po administered for 14 days followed by adjuvant challenge relative to control; assay type: functional; settings: 336 h; outline: as §1
[19] = test system: Rattus norvegicus; assay: Antiinflammatory activity in Wistar albino rat assessed as inhibition of adjuvant-induced arthritis at 2 mg/kg, po administered for 14 days prior to adjuvant challenge relative to control; assay type: functional; outline: as §1
[20] = test system: Rattus norvegicus; assay: Antiinflammatory activity in Wistar albino rat assessed as inhibition of adjuvant-induced arthritis at 1 mg/kg, po administered for 14 days followed by adjuvant challenge relative to control; assay type: functional; settings: 336 h; outline: as §1
[21] = test system: Rattus norvegicus; assay: Antiinflammatory activity in Wistar albino rat assessed as inhibition of adjuvant-induced arthritis at 30 mg/kg, po administered for 14 days prior to adjuvant challenge relative to control; assay type: functional; outline: as §1
[22] = test system: Rattus norvegicus; assay: Antiinflammatory activity in Wistar albino rat assessed as inhibition of adjuvant-induced arthritis at 30 mg/kg, po administered for 14 days followed by adjuvant challenge relative to control; assay type: functional; settings: 336 h; outline: as §1

## O=C(O)Cc1cccc2c1C(=O)c1ccccc1CO2
[1]
  ED50: > 18 mg/kg

## COC(=O)Cc1ccc2c(c1)C(=O)c1ccccc1CO2
[1]
  ED50: 15.2 mg/kg

## CCOC(=O)Cc1ccc2c(c1)C(=O)c1ccccc1CO2
[1]
  ED50: 17.8 mg/kg

## O=C(O)Cc1cc2c(c([N+](=O)[O-])c1)OCc1ccccc1C2=O
[1]
  ED50: > 18 mg/kg

## O=C(O)Cc1ccc2c(c1)C(=O)c1ccc(Cl)cc1CO2
[1]
  ID30: 3 mg/kg
  ED50: 41.6 mg/kg

## COc1ccc2c(c1)COc1ccc(CC(=O)O)cc1C2=O
[1]
  ED50: > 18 mg/kg

## O=C(O)Cc1ccc2c(c1)C(=O)c1cc(Cl)ccc1CO2
[1]
  ID30: > 18 mg/kg
  ED50: > 18 mg/kg

## CC(C(=O)[O-])c1ccc2c(c1)C(=O)c1ccccc1CO2.CC(C(=O)[O-])c1ccc2c(c1)C(=O)c1ccccc1CO2.[Ca+2] (configuration not stated)
[1]
  ED50: 3.5 mg/kg

## CC(C(=O)O)c1ccc2c(c1)C(=O)c1ccc(Cl)cc1CO2 (configuration not stated)
[1]
  ED50: 7.6 mg/kg

## CCOC(=O)Cc1ccc2c(c1)OCc1ccccc1C2=O
[1]
  ED50: 8.6 mg/kg

## O=C(O)Cc1ccc2c(c1)OCc1cc(Cl)ccc1C2=O
[1]
  ED50: 7.6 mg/kg

## O=C(O)Cc1ccc2c(c1)OCc1cc(F)ccc1C2=O
[1]
  ED50: > 9 mg/kg

## O=C(O)Cc1ccc2c(c1)OCc1cc(I)ccc1C2=O
[1]
  ED50: 6.7 mg/kg

## COc1ccc2c(c1)COc1cc(CC(=O)O)ccc1C2=O
[1]
  ED50: > 9 mg/kg

## Cc1ccc2c(c1)COc1cc(CC(=O)O)ccc1C2=O
[1]
  ED50: 6.6 mg/kg

## O=C(O)Cc1ccc2c(c1)OCc1cc(C(F)(F)F)ccc1C2=O
[1]
  ED50: > 9 mg/kg

## CC(C(=O)O)c1ccc2c(c1)OCc1cc(Cl)ccc1C2=O (configuration not stated)
[2]
  LD50 at 168 h: 12.1 mg/kg
[1]
  ED50: 1.4 mg/kg
[3]
  inhibition in vivo at 0.25 mg/kg: 50%
[4]
  inhibition in vivo at 0.25 mg/kg: 26%
[5]
  ED50: 36 mg/kg
[6]
  AID2.0 (dose doubling pain index): 0.28 mg/kg
[7]
  TD50: 32.3 mg/kg

## CC(C(=O)O)c1ccc2c(c1)OCc1cc(F)ccc1C2=O (configuration not stated)
[1]
  ED50: 4 mg/kg

## CC(C(=O)O)c1ccc2c(c1)OCc1cc(I)ccc1C2=O (configuration not stated)
[1]
  ED50: 4.8 mg/kg

## CC(C(=O)O)c1ccc2c(c1)OCc1cc(C(F)(F)F)ccc1C2=O (configuration not stated)
[1]
  ED50: > 9 mg/kg

## CC(C(=O)O)c1ccc2c(c1)OCc1ccc(Cl)cc1C2=O (configuration not stated)
[1]
  ED50: 11.9 mg/kg

## CC(C(=O)O)c1ccc2c(c1)C(=O)c1ccccc1CO2 (racemic)
[1]
  ID50: 2.6 mg/kg
[8]
  inhibition in vivo at 2 mg/kg: 57%
[9]
  inhibition in vivo at 2 mg/kg: 82%
[3]
  inhibition in vivo at 0.25 mg/kg: 36%
[4]
  inhibition in vivo at 0.25 mg/kg: 12%
[5]
  ED50: 14 mg/kg
[6]
  AID2.0 (dose doubling pain index): 0.4 mg/kg
[7]
  TD50: 14.1 mg/kg

## CC(C(=O)O)c1ccc2c(c1)OCc1ccccc1C2=O (racemic)
[2]
  LD50 at 168 h: 34.2 mg/kg
[1]
  ID50: 0.76 mg/kg
[10]
  inhibition in vivo at 1 mg/kg: 59%
[11]
  inhibition in vivo at 1 mg/kg: 110%
[3]
  inhibition in vivo at 0.25 mg/kg: 55%
[4]
  inhibition in vivo at 0.25 mg/kg: 30%
[5]
  ED50: 11 mg/kg
[6]
  AID2.0 (dose doubling pain index): 0.18 mg/kg
[7]
  TD50: 11.4 mg/kg

## CC(C(=O)O)c1ccc2c(c1)C(=O)c1ccccc1CO2 (stereo in doubt; 10)
[1]
  ID50: 1.3 mg/kg

## CC(C(=O)O)c1ccc2c(c1)C(=O)c1ccccc1CO2 (stereo in doubt; 11)
[1]
  ID50: 7.5 mg/kg

## CC(C(=O)O)c1ccc2c(c1)OCc1ccccc1C2=O (stereo in doubt; 23)
[1]
  ED50: 0.43 mg/kg
[12]
  Ratio: 15.4
[13]
  Ratio: 165.4
[14]
  Ratio: 32.3

## CC(C(=O)O)c1ccc2c(c1)OCc1ccccc1C2=O (stereo in doubt; 24)
[1]
  ID50: 0.67 mg/kg

## COc1ccc2c(c1)c(CC(=O)O)c(C)n2C(=O)c1ccc(Cl)cc1 [INDOMETHACIN]
[2]
  LD50 at 168 h: 18.9 mg/kg
[1]
  ED50: 8.4 mg/kg
[8]
  inhibition in vivo at 2 mg/kg: 48%
[9]
  inhibition in vivo at 2 mg/kg: 85%
[15]
  inhibition in vivo at 0.5 mg/kg: 48%
[16]
  inhibition in vivo at 0.5 mg/kg: 26%
[5]
  ED50: 10 mg/kg
[6]
  AID2.0 (dose doubling pain index): 1.53 mg/kg
[7]
  TD50: 6.6 mg/kg

## O=C(O)Cc1ccc2c(c1)C(=O)c1ccccc1CO2 [ISOXEPAC]
[2]
  LD50 at 168 h: 199 mg/kg
[1]
  ED50: 14.3 mg/kg
[8]
  inhibition in vivo at 2 mg/kg: 28%
[9]
  inhibition in vivo at 2 mg/kg: 55%
[17]
  inhibition in vivo at 10 mg/kg: 77%
[18]
  inhibition in vivo at 10 mg/kg: 56%
[5]
  ED50: 95 mg/kg
[6]
  AID2.0 (dose doubling pain index): 3.18 mg/kg
[7]
  TD50: 63 mg/kg

## CC(C(=O)O)c1cccc(C(=O)c2ccccc2)c1 (configuration not stated) [KETOPROFEN]
[1]
  ED50: 12.5 mg/kg
[19]
  inhibition in vivo at 2 mg/kg: 84%
[20]
  inhibition in vivo at 1 mg/kg: 42%
[5]
  ED50: 71 mg/kg
[6]
  AID2.0 (dose doubling pain index): 1.61 mg/kg
[7]
  TD50: 6.8 mg/kg

## O=C(O)Cc1ccc2c(c1)OCc1ccccc1C2=O [OXEPINAC]
[2]
  LD50 at 168 h: 110 mg/kg
[1]
  ED50: 3.7 mg/kg
[8]
  inhibition in vivo at 2 mg/kg: 45%
[9]
  inhibition in vivo at 2 mg/kg: 89%
[15]
  inhibition in vivo at 0.5 mg/kg: 55%
[16]
  inhibition in vivo at 0.5 mg/kg: 31%
[5]
  ED50: 58 mg/kg
[6]
  AID2.0 (dose doubling pain index): 0.44 mg/kg
[7]
  TD50: 79.9 mg/kg

## CCCCC1C(=O)N(c2ccccc2)N(c2ccccc2)C1=O [PHENYLBUTAZONE]
[1]
  ED50: 77.7 mg/kg
[21]
  inhibition in vivo at 30 mg/kg: 71%
[22]
  inhibition in vivo at 30 mg/kg: 58%
[5]
  ED50: > 400 mg/kg
[6]
  AID2.0 (dose doubling pain index): 17.22 mg/kg
[7]
  TD50: 96 mg/kg
